One may read the clearance as a measure of how efficiently the substance is removed, as volume per time. As usually defined, the Vd is the apparent volume that relates the amount in the body to the concentration in plasma or blood. A word on the Cmax: it is the maximum level reached in the sampled fluid or tissue. One may read the Tmax as the time from dosing to the highest level. The bioavailability is dose-corrected exposure relative to a reference, in per cent. Broadly, the AUC(0-t) is the area under the concentration-time curve up to a stated or last time point. For orientation: AUC(0-inf) means total exposure, with the tail of the curve extrapolated. One may read the CL/F as clearance divided by bioavailability, as obtained after extravascular dosing. What is called AUC is the area under the concentration-time curve, a measure of exposure.

The text below walks through data of ChEMBL document CHEMBL3526151, “Reversible disulfide formation of the glutamate carboxypeptidase II inhibitor E2072 results in prolonged systemic exposures in vivo” (Drug Metab Dispos, 2012).

Series [1] can be described thus: Clearance in Sprague-Dawley rat at 10 mg/kg, iv by LC-MS/MS analysis. More on the design: dose 10 mg/kg, route intravenous. Particulars: in vivo. The format is ADME, organism-based. Put shortly: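 Male Sprague-Dawley rats dosed intravenously at 10 mg/kg (n = 6). Blood sampling extended to 7 days into heparin tubes containing NEM. Plasma assayed for parent and homodisulfide by LC-MS/MS, calibration range 1–5000 ng/ml. Noncompartmental analysis, t1/2 = 0.693/λz. Mean ± S.D.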

The nature of series [2]: Phase 1 metabolic stability in mouse liver microsomes assessed as compound remaining at 10 uM measured for 1 hr by LC-MS/MS analysis in absence of cofactors. Particulars: read-out: Stability. The format is ADME. In a few lines:
(§1)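 Cofactor-free controls were run for each microsomal incubation: 0.5 mg/ml liver microsomes with 10 µM compound, omitting cofactors, so that cofactor-independent degradation could be measured. Samples were taken up to 1 h, quenched with acetonitrile containing internal standard, and the percent remaining was determined by LC-MS/MS.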

Series [3] can be described thus: Volume of distribution in Sprague-Dawley rat at 10 mg/kg, iv by LC-MS/MS analysis. Particulars: in vivo. More on the design: dose 10 mg/kg, route intravenous. The format is ADME, organism-based.
The nature of series [4]: Cmax in Sprague-Dawley rat plasma at 10 mg/kg, po administered as single dose by LC-MS/MS analysis. The format is ADME, organism-based. More on the design: dose 10 mg/kg, route oral. Put shortly: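 Male Sprague-Dawley rats were dosed orally with 10 mg/kg/day, either once or daily for 5 days; n = 4 per group. Blood was taken by cardiac puncture and liver, kidney, brain and sciatic nerve were collected at 0–8 h post-dose. Tissues were homogenized in PBS containing NEM at equal volume per gram. NEM-derivatized analyte was extracted with methanol and quantified by LC-MS/MS (1–5000 ng/ml). Cmax is the observed value.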

The nature of series [5]: Tmax in Sprague-Dawley rat at 0.1 mg/kg, po administered via gavage measured under fasted conditions by LC-MS/MS analysis. Particulars: in vivo. Type of series: ADME, organism-based. Further details: dose 0.1 mg/kg, route oral. In a few lines: (§2)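 Jugular-cannulated male Sprague-Dawley rats, 280–330 g, fasted overnight to 4 h post-dose. Single dose in 50 mM HEPES-buffered saline pH 7.4, by oral gavage or as tail-vein i.v. bolus. Blood into heparin/NEM tubes at 0–24 h. Plasma measured by LC-MS/MS; noncompartmental analysis; Tmax observed; Vd = dose/(AUCinf·λz).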

Series [6] is described as follows: Oral bioavailability in Sprague-Dawley rat at 1 mg/kg administered via gavage measured under fasted conditions by LC-MS/MS analysis. Type of series: ADME, organism-based. Particulars: in vivo.
The nature of series [7]: Tmax in cynomolgus monkey at 5 mg/kg, iv administered as bolus injection by LC-MS/MS analysis. The format is ADME, organism-based, Macaca fascicularis. Particulars: in vivo. Further details: dose 5 mg/kg, route intravenous. In a few lines:
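Cynomolgus monkeys (n=3) dosed at 5 mg/kg nominal, TCEP-treated 50 mM HEPES solution, either as i.v. bolus (cephalic or saphenous vein) or orally. Arterial cannula blood into heparin/NEM tubes for up to 9 days. Plasma parent and homodisulfide measured by LC-MS/MS; Tmax observed.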

A short description of series [8]: Elimination half life in cynomolgus monkey at 5 mg/kg, po by LC-MS/MS analysis. Type of series: ADME, organism-based, Macaca fascicularis. More on the design: dose 5 mg/kg, route oral. Particulars: in vivo, read-out: beta t1/2 (converted). In a few lines:
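Cynomolgus monkeys (n = 3) received a nominal 5 mg/kg dose in 50 mM HEPES, TCEP-treated to prevent disulfide formation. Dosing was either an IV bolus via cephalic or saphenous vein or oral. Arterial cannula blood was collected into NEM-containing heparinized tubes for up to 9 days and analyzed by LC-MS/MS. Noncompartmental analysis gave t1/2 = 0.693/λz and F% = dose-normalized mean AUCinf p.o./i.v. ×100.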

The nature of series [9]: AUC(0 to last) in Sprague-Dawley rat at 10 mg/kg, po administered via gavage measured under fed conditions by LC-MS/MS analysis. Further details: time 0 - last, dose 10 mg/kg, route oral. Particulars: plasma. Type of series: ADME, organism-based. In a few lines:
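Nonfasted male Sprague-Dawley rats given a single 10 mg/kg oral dose in 50 mM HEPES buffered saline, pH 7.4. Plasma collected 0.25–24 h into heparin/NEM tubes and assayed by LC-MS/MS. Noncompartmental parameters derived, including Cl/F and Vd/F. Mean ± S.D., n = 6–9.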

A short description of series [10]: AUC(0 to infinity) in Sprague-Dawley rat at 30 mg/kg, po administered via gavage measured under fasted conditions by LC-MS/MS analysis. Particulars: plasma. Type of series: ADME, organism-based. More on the design: time infinity, dose 30 mg/kg, route oral. Put shortly:
(§3)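 Fasted male Sprague-Dawley rats (280–330 g) received 0.1, 1, 10 or 30 mg/kg by oral gavage in 50 mM HEPES buffered saline, pH 7.4. Blood drawn at 0.25–24 h into heparin/NEM tubes; plasma analyzed by LC-MS/MS. Cmax taken as observed. AUC by linear trapezoidal rule with extrapolation by λz. Cl/F and Vd/F reported. Mean ± S.D., n = 4–9.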

Series [11] in a line: AUC(0 to infinity) in Sprague-Dawley rat at 1 mg/kg, iv administered as bolus injection measured under fasted conditions by LC-MS/MS analysis. The format is ADME, organism-based. Particulars: plasma. Further details: time infinity, dose 1 mg/kg, route intravenous. In a few lines:
(§4)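 Male Sprague-Dawley rats (280–330 g), jugular vein cannulated, fasted overnight until 4 h post-dose. Single tail-vein bolus of 0.1, 1, 10 or 30 mg/kg in 50 mM HEPES buffered saline, pH 7.4. Blood drawn 0–24 h into heparin tubes containing NEM. Plasma quantified by LC-MS/MS after NEM derivatization. Noncompartmental analysis: AUClast by linear trapezoidal rule, Cl = dose/AUC0-∞. Mean ± S.D., n = 4–9.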

Series [12] can be described thus: Phase 1 metabolic stability in monkey liver microsomes assessed as compound remaining at 10 uM measured for 1 hr by LC-MS/MS analysis in absence of cofactors. Type of series: ADME, Macaca mulatta. Particulars: rhesus monkey, read-out: Stability. Put shortly:
as §1
For orientation: Liver microsomes are vesicles of endoplasmic reticulum, rich in cytochrome P450 enzymes.

Series [13] is described as follows: Apparent oral clearance in Sprague-Dawley rat at 30 mg/kg, po administered via gavage measured under fasted conditions by LC-MS/MS analysis. More on the design: dose 30 mg/kg, route oral. Particulars: in vivo. Type of series: ADME, organism-based. Put shortly: as §3
The nature of series [14]: Phase 2 metabolic stability in monkey liver microsomes assessed as compound remaining at 10 uM measured for 1 hr by LC-MS/MS analysis in absence of cofactors. The format is ADME, Macaca mulatta. Particulars: rhesus monkey, read-out: Stability. Put shortly:
as §1

The test system of the next series is Rattus norvegicus. As to the kind of experiment: Analgesic activity in Sprague-Dawley rat chronic constriction injury model assessed as change in paw withdrawal latency at 10 mg/kg/day, po (reference value: -3.11 +/-0.34 s). The format is functional.
Another series relates to Cynomolgus monkey. As to the kind of experiment: AUC(0 to infinity) in cynomolgus monkey at 5 mg/kg, po by LC-MS/MS analysis. The format is ADME, organism-based, Macaca fascicularis, Plasma. More on the design: dose 5 mg/kg, route oral, time infinity. Particulars: in vivo. In a few lines:
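Cynomolgus monkeys (n = 3) dosed orally at a nominal 5 mg/kg in TCEP-treated 50 mM HEPES solution. Blood taken via iliac or femoral arterial cannula up to 9 days into heparin/NEM tubes. Plasma analyzed by LC-MS/MS. Cl/F and Vd/F derived noncompartmentally.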

Series [15] can be described thus: Phase 2 metabolic stability in human liver microsomes assessed as compound remaining at 10 uM measured for 1 hr by LC-MS/MS analysis. Type of series: ADME. Particulars: read-out: Stability. In a few lines: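 For glucuronidation, compound was preincubated at 37°C in 50 mM Tris-HCl, pH 7.5, with 0.5 mg/ml liver microsomes, 8 mM MgCl2 and 25 µg/ml alamethicin. Reactions were started in duplicate with 2 mM UDPGA (final). Samples were taken up to 1 h, quenched with acetonitrile containing internal standard, and compound disappearance was measured by LC-MS/MS.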

The nature of series [16]: AUC(0 to last) in Sprague-Dawley rat at 0.1 mg/kg, iv administered as bolus injection measured under fasted conditions by LC-MS/MS analysis. Type of series: ADME, organism-based. Further details: time 0 - last, dose 0.1 mg/kg, route intravenous. Particulars: plasma. In a few lines: as §4
Series [17] is described as follows: Volume of distribution in Sprague-Dawley rat at 30 mg/kg, iv administered as bolus injection measured under fasted conditions by LC-MS/MS analysis. Further details: dose 30 mg/kg, route intravenous. Particulars: in vivo. The format is ADME, organism-based. Put shortly: as §2

For the compound `O=C(O)c1cccc(-c2cccc(CCS)c2C(=O)O)c1`, in [1], the clearance was 2 mL/min/kg. Besides, the remaining at 1 h, 10 µM in series [2], in series [12], in series [14] and in [15] was above 90% throughout. Moreover, the Vd was found to be 19 L/kg in [3] and 1.08 L/kg in [17]. In addition, the highest concentration (Cmax) in series [4] was 4920 ng/mL. Further, the Tmax was determined as 49.8 min in series [5] and 4.8 min in [7]. The bioavailability in [6] turned out to be 23.7%. For the same compound, the half-life in series [8] was 574 min. In addition, the AUC(0-t) in [9] turned out to be 32200 ng·h/mL; in series [16] it was 1800 ng·h/mL. Besides, the AUC(0-inf) was 76600 ng·h/mL in [10] and 13000 ng·h/mL in series [11]. Also, in series [13], the CL/F was 8.5 mL/min/kg. Further, in the series with Rattus norvegicus, the Time is -0.55 s. The compound also had an AUC in the series with Cynomolgus monkey of 24935.6 ng·h/mL.
